From publication PMC3836752 (Organic letters, 2013)

What was measured:
BamL [1] = biological target: T1, BamL (Bacillus velezensis, UniProt D3VMM1); assay: BamL methylation assay, ESI-MS endpoint / LC-MS; format: biochemical; conditions: for conversion into dimethylated product / dimethylation by BamL: condition A: 16 h endpoint assay, BamL in the presence of SAM, ESI-MS/HRMS and LC-MS
T1 sequence (D3VMM1 1-270): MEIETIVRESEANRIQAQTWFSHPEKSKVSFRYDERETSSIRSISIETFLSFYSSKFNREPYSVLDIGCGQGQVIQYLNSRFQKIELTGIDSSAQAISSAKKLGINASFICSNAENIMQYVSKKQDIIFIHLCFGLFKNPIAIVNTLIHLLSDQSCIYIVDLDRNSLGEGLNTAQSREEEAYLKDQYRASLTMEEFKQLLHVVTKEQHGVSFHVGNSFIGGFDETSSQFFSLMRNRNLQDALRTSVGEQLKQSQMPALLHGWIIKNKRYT
Method in brief: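 Test compounds were incubated with BamL and scored as substrates by conversion of starting material. Two conditions were used: a standard assay, and a more stringent 1 h assay (condition B) with lower enzyme and substrate concentrations for finer resolution of substrate efficiency.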

BamL [2] = biological target: T1, BamL; assay: ITC binding assay with BamL; conditions: for Kd: BamL
Method in brief: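 Test compounds were titrated with BamL by isothermal titration calorimetry. The binding isotherms were fitted to give Kd and thermodynamic binding parameters. The same titration was applied to a minimal arginine amide ligand.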

BamL [3] = biological target: T1, BamL; conditions: cited from earlier work; for processing by BamL: Arg-containing tetrapeptides as substrate mimics
Bacillus anthracis = conditions: against Bacillus anthracis; ref 1b; cited from earlier work

Compound: C=CCOC(=O)c1csc([C@@H](N)CCCNC(=N)N)n1 [compound 2]
- conversion into dimethylated product (BamL [1]): left detectable levels of unconverted starting material
- dimethylation by BamL (BamL [1]): dimethylated by BamL
- Kd (BamL [2]): 2.2 µM
- increase in affinity for BamL versus 17 (2 vs. 17) (BamL [2]; addition of a single thiazole to Arg-NH2): two orders of magnitude

Compound: CCOC(=O)c1csc(-c2nc(-c3csc([C@@H](N)CCCNC(=N)N)n3)oc2C)n1 [compound 3]
- processing by BamL compared to 2 (BamL [1]; 3 compared to 2, differences in affinity not solely responsible): enhanced processing
- conversion into dimethylated product (BamL [1]): full conversion
- dimethylation by BamL (BamL [1]): dimethylated by BamL
- conversion into dimethylated product (reaction completeness) (BamL [1]; condition B: more stringent 1 h assay, lower concentrations of enzyme and substrate, ESI-MS): nearly complete
- reaction efficiency with BamL (BamL [1]; three azole rings compared with one azole, conditions A and B): reaction efficiency increases substantially
- affinity for BamL relative to monoazole 2 (BamL [2]): marginally higher affinity
- Kd (BamL [2]): 1.7 µM
- thermodynamic origin of stronger interaction compared to 2 (BamL [2]; analysis of Gibbs free energy terms, 3 compared to 2): primarily entropically driven

Compound: N=C(N)NCCC[C@H](N)C(N)=O [compound 17, Arg-NH2]
- conversion to (CH3)2-Arg-NH2 by BamL (BamL [3]): inefficiently converted

Compound: RAAA
- processing by BamL (BamL [3]): unprocessed by BamL

Compound: RGGG
- processing by BamL (BamL [3]): unprocessed by BamL

Compound: plantazolicin [PZN]
- antibacterial action (Bacillus anthracis): highly discriminating antibacterial action against Bacillus anthracis
